Tests used:
Assay type in all cases: cell-based
[1] = biological target: Probable G-protein coupled receptor 34 (Mus musculus, UniProt Q9R1K6); assay: Agonist activity at mouse GPR34 expressed in HEK293 cells co-transfected with AP-TGFalpha/chimeric Galphaq/i1 assessed as induction of ectodomain shedding of membrane bound AP-TGFalpha after 1 hr
How it was run: (§1)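 HEK293A cells transiently co-transfected with AP-TGFα, chimeric Gαq/i1 and GPR34 (human for line 1, mouse for line 3) or empty vector (mock). After 24 h, cells were suspended in HBSS with 5 mM HEPES pH 7.4 and preincubated 30 min with 10 μM (final) Ki16425. Compounds in HBSS with 0.01% fatty acid-free BSA were added for 1 h at 37 °C. AP activity in medium and on cells was read as OD405 with p-NPP after 1 h at room temperature.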

[2] = biological target: Probable G-protein coupled receptor 34 (Mus musculus) (UniProt Q9R1K6); assay: Intrinsic activity at mouse GPR34 expressed in HEK293 cells co-transfected with AP-TGFalpha/chimeric […] assessed as induction of ectodomain shedding of membrane bound AP-TGFalpha after 1 hr relative to O-(Hydroxy(((2R,3R)-2-(((3-(2-((3-phenoxybenzyl)oxy)phenyl)- propanoyl)oxy)methyl)tetrahydro-2H-pyran-3-yl)oxy)phosphoryl)- L-serine
Probable G-protein coupled receptor 34 (Mus musculus), sequence (Q9R1K6 whole entry, the tested form may be a part): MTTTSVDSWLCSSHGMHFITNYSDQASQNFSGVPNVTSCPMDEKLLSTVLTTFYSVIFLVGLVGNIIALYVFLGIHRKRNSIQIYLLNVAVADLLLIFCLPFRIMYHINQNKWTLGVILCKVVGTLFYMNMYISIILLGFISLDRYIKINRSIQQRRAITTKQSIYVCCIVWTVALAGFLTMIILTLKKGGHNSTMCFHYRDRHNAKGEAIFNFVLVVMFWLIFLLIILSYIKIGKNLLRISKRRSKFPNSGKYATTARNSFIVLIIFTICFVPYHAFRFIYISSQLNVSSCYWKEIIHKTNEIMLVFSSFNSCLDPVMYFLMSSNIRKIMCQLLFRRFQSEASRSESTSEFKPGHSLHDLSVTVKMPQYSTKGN
How it was run: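 Relative intrinsic activity (RIA) was Emax/EC50 relative to that of a positive control agonist, whose RIA is defined as 1. Emax and EC50 came from sigmoid fits of receptor-specific AP-TGFα release in the HEK293A shedding assay, with human GPR34 for line 5 and mouse GPR34 for line 6, after 1 h at 37 °C.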

[3] = biological target: T1, Probable G-protein coupled receptor 34 (Homo sapiens, UniProt Q9UPC5); assay: Agonist activity at human GPR34 expressed in HEK293 cells co-transfected with AP-TGFalpha/chimeric Galphaq/i1 assessed as induction of AP-TGFalpha release after 1 hr; how it was run: as §1
T1 sequence (Q9UPC5 whole entry): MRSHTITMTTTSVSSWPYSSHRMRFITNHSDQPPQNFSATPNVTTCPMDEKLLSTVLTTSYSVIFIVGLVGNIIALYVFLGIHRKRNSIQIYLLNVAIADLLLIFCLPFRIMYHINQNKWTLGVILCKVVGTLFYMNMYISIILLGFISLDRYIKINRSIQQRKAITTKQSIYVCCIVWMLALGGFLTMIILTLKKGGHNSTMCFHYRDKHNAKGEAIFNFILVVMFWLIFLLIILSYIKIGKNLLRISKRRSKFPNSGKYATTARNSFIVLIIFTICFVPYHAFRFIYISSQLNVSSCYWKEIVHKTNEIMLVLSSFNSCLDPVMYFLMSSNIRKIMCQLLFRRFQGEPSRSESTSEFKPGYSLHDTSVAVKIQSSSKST

[4] = biological target: T1, Probable G-protein coupled receptor 34; assay: Intrinsic activity at human GPR34 expressed in HEK293 cells co-transfected with AP-TGFalpha/chimeric Galphaq/i1 assessed as induction of AP-TGFalpha release after 1 hr relative to O-(Hydroxy(((2R,3R)-2-(((3-(2-((3-phenoxybenzyl)oxy)phenyl)- propanoyl)oxy)methyl)tetrahydro-2H-pyran-3-yl)oxy)phosphoryl)- L-serine
[5] = biological target: Probable G-protein coupled receptor 34 (Mus musculus) (UniProt Q9R1K6); assay: Agonist activity at mouse GPR34 expressed in HEK293 cells co-transfected with AP-TGFalpha/chimeric Galphaq/i1 assessed as induction of ectodomain shedding of membrane bound AP-TGFalpha after 1 hr relative to control
How it was run: (§2)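 Same AP-TGFα shedding set-up in HEK293A (human GPR34 for line 2, mouse for line 4). Release was the %AP-TGFα in medium minus vehicle, then minus the mock-transfected response. Emax (% AP-TGFα release) and LogEC50 came from four-parameter sigmoid fits of plateau or semiplateau curves, as mean ± SEM of n independent experiments.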

[6] = biological target: T1, Probable G-protein coupled receptor 34; assay: Agonist activity at human GPR34 expressed in HEK293 cells co-transfected with AP-TGFalpha/chimeric Galphaq/i1 assessed as induction of AP-TGFalpha release after 1 hr relative to control; how it was run: as §2

Probable G-protein coupled receptor 34 (Mus musculus, UniProt Q9R1K6), sequence (Q9R1K6 whole entry, the tested form may be a part): as the sequence (Q9R1K6 whole entry, the tested form may be a part) above

Row | EC50 [1] | Intrinsic activity [2] | EC50 ([3]; read-out: EC50) | Intrinsic activity [4] | Emax [5] | Emax [6] | EC50 ([3]; read-out: pEC50 (converted)) | SMILES
1 | 39 nM | 3.7 | 27 nM | 9.8 | 18.2% | 22.1% | – | Cc1ccc(Oc2cccc(COc3ccccc3CCC(=O)OCCCOP(=O)(O)OC[C@H](N)C(=O)O)c2)cc1
2 | 220 nM | 0.48 | 90 nM | 1.7 | 19.4% | 21.7% | 95.5 nM | N[C@@H](COP(=O)(O)OCCCOC(=O)CCc1ccccc1OCc1cccc(Oc2ccccc2)c1)C(=O)O
3 | 900 nM | 0.079 | 300 nM | 0.7 | 16.9% | 28.2% | – | CC(C)(C)c1ccc(Oc2cccc(COc3ccccc3CCC(=O)OCCCOP(=O)(O)OC[C@H](N)C(=O)O)c2)cc1
4 | 120 nM | 0.66 | – | – | 18.7% | – | – | N[C@@H](COP(=O)(O)OCCCOC(=O)CCc1ccccc1OCc1cccc(Oc2ccc(F)cc2)c1)C(=O)O
5 | 650 nM | 0.28 | 180 nM | 1.2 | 20.3% | 22% | – | Cc1ccccc1Oc1cccc(COc2ccccc2CCC(=O)OCCCOP(=O)(O)OC[C@H](N)C(=O)O)c1
6 | 1200 nM | 0.071 | – | – | 20.7% | – | – | N[C@@H](COP(=O)(O)OCCCOC(=O)CCc1ccccc1OCCCCCCOc1ccccc1)C(=O)O
7 | 100 nM | 0.82 | – | – | 19.1% | – | – | N[C@@H](COP(=O)(O)OCCCOC(=O)CCc1ccccc1OCc1cccc(Oc2ccc(I)cc2)c1)C(=O)O
8 | 550 nM | 0.29 | 230 nM | 1.2 | 21.3% | 24.2% | – | Cc1cccc(Oc2cccc(COc3ccccc3CCC(=O)OCCCOP(=O)(O)OC[C@H](N)C(=O)O)c2)c1
9 | 78 nM | 0.94 | – | – | 13.4% | – | – | Cc1ccccc1-c1ccc(Oc2cccc(COc3ccccc3CCC(=O)OCCCOP(=O)(O)OC[C@H](N)C(=O)O)c2)cc1
10 | 18 nM | 4.3 | 41 nM | 3.2 | 11.6% | 17% | – | N[C@@H](COP(=O)(O)OCCCOC(=O)CCc1ccccc1OCc1cccc(Oc2ccc(-c3ccc(-c4ccccc4)cc3)cc2)c1)C(=O)O
11 | 1600 nM | 0.04 | – | – | 14.6% | – | – | CCCCCCCCCCCOc1ccccc1CCC(=O)OCCCOP(=O)(O)OC[C@H](N)C(=O)O
12 | 170 nM | 0.53 | – | – | 17.1% | – | – | N[C@@H](COP(=O)(O)OCCCOC(=O)CCc1ccccc1OCc1cccc(Oc2cccc(Cl)c2)c1)C(=O)O
13 | > 3000 nM | – | – | – | – | – | – | CCCCCCCC/C=C\CCCCCCCC(=O)OCCCOP(=O)(O)OC[C@H](N)C(=O)O
14 | 2000 nM | 0.041 | – | – | 18.3% | – | – | N#Cc1ccc(Oc2cccc(COc3ccccc3CCC(=O)OCCCOP(=O)(O)OC[C@H](N)C(=O)O)c2)cc1
15 | 2700 nM | 0.089 | – | – | 21.3% | – | – | Nc1ccc(Oc2cccc(COc3ccccc3CCC(=O)OCCCOP(=O)(O)OC[C@H](N)C(=O)O)c2)cc1
16 | 45 nM | 2.2 | 78 nM | 2.1 | 17.8% | 23% | – | N[C@@H](COP(=O)(O)OCCCOC(=O)CCc1ccccc1OCc1cccc(Oc2ccc(-c3ccccc3)cc2)c1)C(=O)O
17 | 210 nM | 0.39 | – | – | 19.9% | – | – | CC(C)(C)c1cccc(Oc2cccc(COc3ccccc3CCC(=O)OCCCOP(=O)(O)OC[C@H](N)C(=O)O)c2)c1

Row | EC50 [1] | Intrinsic activity [2] | EC50 ([3]; read-out: EC50) | Intrinsic activity [4] | Emax [5] | Emax [6] | EC50 ([3]; read-out: pEC50 (converted)) | SMILES
18 | > 3000 nM | – | – | – | – | – | – | CC(C)(C)c1ccccc1Oc1cccc(COc2ccccc2CCC(=O)OCCCOP(=O)(O)OC[C@H](N)C(=O)O)c1
19 | > 3000 nM | – | – | – | – | – | – | CCCCCCOc1cccc(COc2ccccc2CCC(=O)OCCCOP(=O)(O)OC[C@H](N)C(=O)O)c1
20 | 1200 nM | 0.069 | – | – | 19.8% | – | – | N[C@@H](COP(=O)(O)OCCCOC(=O)CCc1ccccc1OCc1cccc(Oc2ccccc2Cl)c1)C(=O)O
21 | 49 nM | 3.4 | – | – | 17.4% | – | – | CCCCCCOc1ccc(-c2ccc(Oc3cccc(COc4ccccc4CCC(=O)OCCCOP(=O)(O)OC[C@H](N)C(=O)O)c3)cc2)cc1
22 | 7.9 nM | 21 | – | – | 16.5% | – | – | CC(C)(C)c1ccc(-c2ccc(Oc3cccc(COc4ccccc4CCC(=O)OCCCOP(=O)(O)OC[C@H](N)C(=O)O)c3)cc2)cc1
23 | 260 nM | 0.28 | – | – | 16.6% | – | – | COc1ccc(Oc2cccc(COc3ccccc3CCC(=O)OCCCOP(=O)(O)OC[C@H](N)C(=O)O)c2)cc1
24 | > 3000 nM | – | – | – | – | – | – | N[C@@H](COP(=O)(O)OCCCOC(=O)CCc1ccccc1OCc1cccc(OCc2ccccc2)c1)C(=O)O
25 | 82 nM | 0.97 | – | – | 17.7% | – | – | N[C@@H](COP(=O)(O)OCCCOC(=O)CCc1ccccc1OCc1cccc(Oc2ccc(Br)cc2)c1)C(=O)O
26 | 180 nM | 0.42 | – | – | 19.3% | – | – | CCc1ccc(Oc2cccc(COc3ccccc3CCC(=O)OCCCOP(=O)(O)OC[C@H](N)C(=O)O)c2)cc1
27 | 14 nM | 7.7 | 15 nM | 8.6 | 15.9% | 18.8% | – | CC(C)(C)c1cccc(-c2ccc(Oc3cccc(COc4ccccc4CCC(=O)OCCCOP(=O)(O)OC[C@H](N)C(=O)O)c3)cc2)c1
28 | 120 nM | 0.76 | – | – | 17.8% | – | – | N[C@@H](COP(=O)(O)OCCCOC(=O)CCc1ccccc1OCc1cccc(Oc2ccc(Cl)cc2)c1)C(=O)O
29 | 800 nM | 0.11 | – | – | 18.8% | – | – | N[C@@H](COP(=O)(O)OCCCOC(=O)CCc1ccccc1OCc1cccc(OC2CCCCC2)c1)C(=O)O
30 | > 3000 nM | – | – | – | – | – | – | N[C@@H](COP(=O)(O)OCCCOC(=O)CCc1ccccc1OCc1cccc(-c2ccccc2)c1)C(=O)O
31 | 110 nM | 0.71 | – | – | 18% | – | – | N[C@@H](COP(=O)(O)OCCCOC(=O)CCc1ccccc1OCc1cccc(Oc2ccc(Cl)c(Cl)c2)c1)C(=O)O
32 | 1300 nM | 0.077 | – | – | 14.5% | – | – | N[C@@H](COP(=O)(O)OCCCOC(=O)CCc1ccccc1OCc1cccc(Cc2ccccc2)c1)C(=O)O
33 | > 3000 nM | – | – | – | – | – | – | CCCCCCOCC#CCOc1ccccc1CCC(=O)OCCCOP(=O)(O)OC[C@H](N)C(=O)O
34 | 1700 nM | 0.033 | – | – | 6.1% | – | – | N[C@@H](COP(=O)(O)OCCCOC(=O)CCc1ccccc1OCCCCOc1ccccc1)C(=O)O

Row | SMILES | EC50 [1] | Intrinsic activity [2] | EC50 ([3]; read-out: EC50) | Intrinsic activity [4] | Emax [5] | Emax [6] | EC50 ([3]; read-out: pEC50 (converted))
35 | CCCCCCCC/C=C\CCCCCCCC(=O)OC[C@@H](O)COP(=O)(O)OC[C@H](N)C(=O)O | – | 0.26 | – | – | 14% | – | –
36 | N[C@@H](COP(=O)(O)O[C@@H]1CCCO[C@@H]1COC(=O)CCc1ccccc1OCc1cccc(Oc2ccccc2)c1)C(=O)O | 180 nM | 1 | 150 nM | 1 | 21.3% | 25.6% | –
